In ChEMBL document CHEMBL1144774, “Vasorelaxing alkaloids and flavonoids from Cassytha filiformis” (J Nat Prod, 2008):

System: Aorta
Experiment: Vasorelaxation activity in Sprague-Dawley rat aortic assessed as inhibition of phenylephrin-induced contraction
Format: functional, tissue-based
How it was run: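 Endothelium-intact aortic rings from adult male rats (280–320 g) held isometrically at 1.8 g passive tension for 60 min; endothelium confirmed by >98% relaxation to acetylcholine (3 µM). Tonic contraction to phenylephrine (0.3 µM) set as 100%. Compound added cumulatively, 0.01–100 µM, one curve per ring. IC50 taken from percent-relaxation curves; mean ± SE of n independent experiments.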

Compound	IC50 [µM]
COC1=C[C@@]23CCN(C)[C@@H](Cc4cc(OC)c(OC)cc42)C3=CC1=O	28.9
COc1cc(-c2oc3cc(O)cc(O)c3c(=O)c2O[C@@H]2O[C@H](CO)[C@@H](O)[C@H](O)[C@H]2O)ccc1O	23.6
COc1ccc2c(c1OC)-c1c3c(c(OC)c4c1[C@H](C2)NCC4)OCO3	16.5
COC1=C[C@@]23CCN(C)[C@@H](Cc4ccc(OC)c(O)c42)C3=CC1=O	32.8
COc1ccc2c(c1C(=O)O)-c1c3c(c(OC)c4c1[C@H](C2)NCC4)OCO3 [CASSYTHIC ACID]	2.48
COc1cc2c(cc1O)C[C@@H]1NCCc3c(OC)c4c(c-2c31)OCO4 [CASSYTHINE]	0.09
COc1cc2c(cc1OC)-c1c3c(cc4c1[C@H](C2)N(C)CC4)OCO3 [DICENTRINE]	0.08
COc1cc2c(cc1O)C(=O)c1nccc3c(OC)c4c(c-2c13)OCO4 [ISOFILIFORMINE]	32
COc1cc(-c2oc3cc(O)cc(O)c3c(=O)c2O[C@@H]2O[C@H](CO[C@@H]3O[C@@H](C)[C@H](O)[C@@H](O)[C@H]3O)[C@@H](O)[C@H](O)[C@H]2O)ccc1O [NARCISSIN]	16.8
CN1CCc2cc3c(c4c2[C@@H]1Cc1cc2c(cc1-4)OCO2)OCO3 [NEOLITSINE]	0.29
